Test results taken from ChEMBL document CHEMBL3085721, “Nonhydrolyzable ATP analogues as selective inhibitors of human NPP1: a combined computational/experimental study” (J Med Chem, 2013).

What was measured:
[1] = molecular target: T1, Ectonucleoside triphosphate diphosphohydrolase 1 (Homo sapiens) (UniProt P49961); test: Inhibition of human NTPDase1 assessed as amount of inorganic phosphate released using ATP as the substrate preincubated at 100 uM for 3 mins before substrate addition after 15 mins by malachite green reagent method
T1 sequence (whole entry): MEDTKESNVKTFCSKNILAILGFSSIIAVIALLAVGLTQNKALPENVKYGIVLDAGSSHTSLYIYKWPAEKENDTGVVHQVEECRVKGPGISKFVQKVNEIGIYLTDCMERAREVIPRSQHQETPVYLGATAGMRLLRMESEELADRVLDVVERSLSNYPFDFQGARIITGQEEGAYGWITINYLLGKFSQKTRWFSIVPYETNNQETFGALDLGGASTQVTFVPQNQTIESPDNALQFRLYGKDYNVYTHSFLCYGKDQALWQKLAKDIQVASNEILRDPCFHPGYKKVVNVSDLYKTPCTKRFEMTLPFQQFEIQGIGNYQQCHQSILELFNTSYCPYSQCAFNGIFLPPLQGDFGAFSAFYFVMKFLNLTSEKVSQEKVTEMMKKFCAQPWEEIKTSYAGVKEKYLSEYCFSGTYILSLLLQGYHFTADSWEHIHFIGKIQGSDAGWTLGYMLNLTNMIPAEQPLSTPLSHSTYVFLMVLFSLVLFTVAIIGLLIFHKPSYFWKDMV
In short: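 Crude extracts of COS-7 cells transiently transfected with human NTPDase1, -2, -3 or -8, preincubated 3 min at 37 °C in Tris-Ringer medium pH 7.4 with analogue (final 100 μM). Started with 100 μM ATP, stopped after 15 min with malachite green; released Pi read at 630 nm. ATP alone set as 100%. Mean ± SD of 3−6 experiments in triplicate.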

[2] = molecular target: T2, Ectonucleotide pyrophosphatase/phosphodiesterase family member 3 (Homo sapiens) (UniProt O14638); test: Inhibition of human NPP3 expressed in COS7 cells assessed as production of p-nitrophenol using pnp-TMP as the substrate preincubated at 100 uM for 3 mins before substrate addition measured after 15 mins […]; type: cell-based; details: COS-7
T2 sequence (whole entry): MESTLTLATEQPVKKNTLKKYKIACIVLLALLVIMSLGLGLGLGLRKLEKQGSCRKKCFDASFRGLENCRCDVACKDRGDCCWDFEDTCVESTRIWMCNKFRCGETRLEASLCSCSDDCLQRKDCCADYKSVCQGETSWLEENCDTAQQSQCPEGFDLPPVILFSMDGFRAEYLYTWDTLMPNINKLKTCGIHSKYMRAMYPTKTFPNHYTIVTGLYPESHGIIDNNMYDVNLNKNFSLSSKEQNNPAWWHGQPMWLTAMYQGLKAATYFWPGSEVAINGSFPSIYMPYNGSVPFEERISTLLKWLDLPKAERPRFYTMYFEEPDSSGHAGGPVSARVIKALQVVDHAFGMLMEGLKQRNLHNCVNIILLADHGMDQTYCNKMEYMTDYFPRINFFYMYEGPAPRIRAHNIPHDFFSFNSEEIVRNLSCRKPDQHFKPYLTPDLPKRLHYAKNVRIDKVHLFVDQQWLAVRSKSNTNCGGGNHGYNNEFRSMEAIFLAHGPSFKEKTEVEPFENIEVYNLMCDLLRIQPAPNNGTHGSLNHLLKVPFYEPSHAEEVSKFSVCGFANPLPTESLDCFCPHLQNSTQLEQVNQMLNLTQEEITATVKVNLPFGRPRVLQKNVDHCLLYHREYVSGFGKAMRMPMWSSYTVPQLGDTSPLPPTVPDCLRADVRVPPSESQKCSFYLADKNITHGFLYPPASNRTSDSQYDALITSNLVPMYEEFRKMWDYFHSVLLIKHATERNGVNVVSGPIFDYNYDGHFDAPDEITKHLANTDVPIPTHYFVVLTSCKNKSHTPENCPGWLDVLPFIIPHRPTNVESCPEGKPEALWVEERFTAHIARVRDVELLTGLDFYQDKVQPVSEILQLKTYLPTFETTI
In short: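 Crude extracts of COS-7 cells transiently transfected with human NPP1 or NPP3, preincubated 3 min at 37 °C in 1 mM CaCl2, 140 mM NaCl, 5 mM KCl, 50 mM Tris pH 8.5 with analogue at 100 μM. Reaction started with 100 μM pnp-TMP; p-nitrophenol at 410 nm after 15 min. Activity without analogue set as 100%. Mean ± SD of 3−6 experiments in triplicate.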

Compound | inhibition [1] | inhibition [2]
B[P@@](=O)(OC[C@H]1O[C@@H](n2cnc3c(N)ncnc32)[C@H](O)[C@@H]1O)OP(=O)(O)CP(=O)(O)O | < 18% | –
B[P@](=O)(OC[C@H]1O[C@@H](n2cnc3c(N)nc(SC)nc32)[C@H](O)[C@@H]1O)OP(=O)(O)CP(=O)(O)O | < 18% | –
B[P@](=O)(OC[C@H]1O[C@@H](n2cnc3c(N)ncnc32)[C@H](O)[C@@H]1O)OP(=O)(O)CP(=O)(O)O | < 18% | –
B[P@@](=O)(OC[C@H]1O[C@@H](n2cnc3c(N)nc(SC)nc32)[C@H](O)[C@@H]1O)OP(=O)(O)C(F)(F)P(=O)(O)O | 50% | 50%
CSc1nc(N)c2ncn([C@@H]3O[C@H](COP(=O)(O)C(F)(F)P(=O)(O)O)[C@@H](O)[C@H]3O)c2n1 | < 18% | 50%
